Activity calls are given as the source filed them. The calls are words filed in the database; no cut-off is given here.
How the values were obtained:
Mus musculus [1] = assay: Antiprotozoal activity in mouse infected with Trypanosoma brucei rhodesiense STIB900 measured as average days of survival at 5 mg/kg, ip; format: functional; settings: route intraperitoneal
Procedure, shortened: (§1)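 Acute STIB900 mouse model. Dosing ran for 4 days, given ip or po. The read-out was average days of survival post infection. Mice surviving 60 days parasite-free were scored as cures. Untreated infected mice served as controls.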

Mus musculus [2] = assay: Antiprotozoal activity in mouse infected with Trypanosoma brucei rhodesiense STIB900 measured as average days of survival at 20 mg/kg, ip; format: functional; settings: route intraperitoneal; procedure, shortened: as §1
Mus musculus [3] = assay: Antiprotozoal activity in mouse infected with Trypanosoma brucei rhodesiense STIB900 measured as survival upto 60 days at 20 mg/kg, ip; format: functional, organism-based; set-up: dose 20 mg/kg
Procedure, shortened: (§2)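 Acute mouse model of T. b. rhodesiense STIB900 infection. Compound was given for 4 days, either intraperitoneally or orally, at the stated dose, with untreated infected controls. Read-outs were the number of mice alive and parasite-free at 60 days and the average days of survival.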

Mus musculus [4] = assay: Antiprotozoal activity in mouse infected with Trypanosoma brucei rhodesiense STIB900 measured as survival upto 60 days at 5 mg/kg, ip; format: functional, organism-based; set-up: dose 5 mg/kg; procedure, shortened: as §2
[5] = test system: Trypanosoma brucei rhodesiense; assay: Antiprotozoal activity against Trypanosoma brucei rhodesiense STIB900; format: functional, organism-based
Procedure, shortened: (§3)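 Run in vitro against T. b. rhodesiense strain STIB900 or P. falciparum strain K1. Values are from duplicate determinations.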

Plasmodium falciparum = assay: Antiprotozoal activity against Plasmodium falciparum K1; format: functional, organism-based; procedure, shortened: as §3
L6 = assay: Cytotoxicity against rat L6 cells; format: functional, cell-based
Mus musculus [6] = assay: Antiprotozoal activity in mouse infected with Trypanosoma brucei rhodesiense STIB900 measured as average days of survival at 100 mg/kg, po; format: organism-based; set-up: dose 100 mg/kg, route oral; settings: in vivo; procedure, shortened: as §1
Mus musculus [7] = assay: Antiprotozoal activity in mouse infected with Trypanosoma brucei rhodesiense STIB900 measured as survival upto 60 days at 100 mg/kg, po; format: functional, organism-based; set-up: dose 100 mg/kg; procedure, shortened: as §2
[8] = Half life in B6C3F1 mouse liver microsome; format: ADME; settings: liver microsomes
Procedure, shortened: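 Pooled male B6C3F1 mouse liver microsomes (0.5 mg/mL protein) in 100 mM phosphate pH 7.4 with 5 mM MgCl2 and 0.5% DMSO, run in duplicate. After 3 min preincubation at 37 °C, 2 mM NADPH started the reaction. Acetonitrile quench at 0–30 min, then LC-MS/MS (positive MRM). t1/2 = 0.693/slope of ln % parent remaining versus time.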

Mus musculus [9] = assay: Antiprotozoal activity in mouse infected with Trypanosoma brucei rhodesiense STIB900 measured as survival upto 60 days at 25 mg/kg, po; format: functional, organism-based; set-up: dose 25 mg/kg; procedure, shortened: as §2
Mus musculus [10] = assay: Antiprotozoal activity in mouse infected with Trypanosoma brucei rhodesiense STIB900 measured as average days of survival at 25 mg/kg, po; format: functional; procedure, shortened: as §1

Row | SMILES | Survival (Mus musculus [1]) [days] | Survival (Mus musculus [2]) [days] | Activity (Mus musculus [3]) | Activity (Mus musculus [4]) | IC50 [5] [µM] | IC50 (Plasmodium falciparum) [µM] | IC50 (L6) [µM] | Survival (Mus musculus [6]) [days] | Activity (Mus musculus [7]) | half-life [8] [h] | Activity (Mus musculus [9]) | Survival (Mus musculus [10]) [days]
1 | N=C(N)c1ccc(-c2ccc(-c3ccc(C(=N)N)cc3)o2)cc1 [FURAMIDINE] | 35.5 | >52.5 | inactive | inactive |  |  |  |  |  |  |  | 
2 | N=C(N)c1ccc(-c2ccc(-c3ccc(C(=N)N)cc3)cc2)cc1 |  | >47.75 |  |  | 0.005 | 0.001 |  |  |  |  |  | 
3 | N=C(NO)c1ccc(-c2ccc(-c3ccc(/C(N)=N\O)cc3)cc2)cc1 |  |  |  |  | 22.8 | > 11.8 | > 211 | 24.75 | inactive |  |  | 
4 | CON=C(N)c1ccc(-c2ccc(-c3ccc(C(N)=NOC)cc3)cc2)cc1 |  |  |  |  |  |  |  | 20.75 |  | > 1.5 |  | 
5 | N=C(N)c1ccc(-c2ccc(-c3ccc(C(=N)N)o3)cc2)cc1 |  | 21.25 | inactive |  | 0.005 | 0.001 | 56.1 |  |  |  |  | 
6 | N=C(N)c1ccc(-c2cnc(-c3ccc(C(=N)N)cc3)nc2)cc1 | 23.5 |  |  | inactive |  | 0.0005 |  |  |  |  |  | 
7 | N=C(NO)c1ccc(-c2ccc(-c3ccc(/C(N)=N/O)cc3)cc2)o1 |  |  |  |  | 67 | 6.6 |  |  |  |  | inactive | 16
8 | CONC(=N)c1ccc(-c2ccc(-c3ccc(C(=N)NOC)cc3)o2)cc1 [PAFURAMIDINE] |  |  |  |  |  |  |  |  |  | < 0.25 |  | >60
9 | N=C(N)c1ccc(-c2ccc(-c3ccc(C(=N)N)cn3)cc2)nc1 | >60 |  |  |  | 0.047 | 0.01 |  |  |  |  |  | 
10 | CONC(=N)c1ccc(-c2ccc(-c3ccc(C(=N)NOC)cc3)cc2)cc1 |  |  |  |  | 13.8 | 0.371 | 118 |  | inactive |  |  | 
11 | COc1cc(-c2ccc(C(=N)N)cc2)c(OC)cc1-c1ccc(C(=N)N)cc1 | >51.75 |  |  |  | 0.015 | 0.037 | > 100 |  |  |  |  | 
12 | N=C(N)c1ccc(-c2ccc(-c3ccc(C(=N)N)o3)cn2)cc1 | >41.75 | >53.5 |  |  | 0.002 | 0.01 | 30.9 |  |  |  |  | 
13 | CONC(=N)c1ccc(-c2ccc(-c3ccc(C(=N)NOC)cc3)c(C(F)(F)F)c2)cc1 |  |  |  |  | 36.9 | 3.8 | 42.2 |  |  |  | inactive | 7.25
14 | N=C(NO)c1ccc(-c2ccc(-c3ccc(/C(N)=N\O)cc3)cc2C(F)(F)F)cc1 |  |  |  |  | 29.9 | 3.1 | 13.3 |  |  |  | inactive | 9
15 | CO/N=C(/N)c1ccc(-c2ccc(-c3ccc(C(=N)NOC)cc3)nc2)cc1 |  |  |  |  | 34.7 | 3.2 | > 166 |  |  | 0.917 | inactive | >42.75
16 | CONC(=N)c1ccc(-c2ccc(-c3ccc(C(=N)NOC)cc3)c(F)c2)cc1 |  |  |  |  | 51.5 | 4.2 | 8.5 |  |  | > 1.5 | inactive | 37.25
17 | CO/N=C(\N)c1ccc(-c2ccc(-c3ccc(C(=N)NOC)cc3)cc2)o1 |  |  |  |  | 24 | 1.6 | > 205 |  |  |  | inactive | 6.25
18 | CONC(=N)c1ccc(-c2cnc(-c3ccc(C(=N)NOC)cc3)nc2)cc1 |  |  |  |  | 49 | 5.7 | > 177 |  |  | > 1.5 | inactive | 12.5
19 | N=C(NO)c1ccc(-c2ccc(-c3ccc(/C(N)=N\O)cc3)nc2)cc1 |  |  |  |  | 9.3 | 7.6 | > 184 | > 35.75 |  |  |  | 
20 | N=C(N)c1ccc(-c2ccc(-c3ccc(C(=N)N)cc3)nc2)cc1 | >42 | >60 | Active |  | 0.002 | 0.01 |  |  |  |  |  | 
21 | N=C(N)c1ccc(-c2ccc(-c3ccc(C(=N)N)cc3)c(F)c2)cc1 | >51.75 |  |  | inactive | 0.002 | 0.001 |  |  |  |  |  | 
22 | N=C(N)c1ccc(-c2ccc(-c3ccc(C(=N)N)cc3)c(C(F)(F)F)c2)cc1 | 17.25 |  |  | inactive | 0.048 | 0.015 | 9.4 |  |  |  |  | 
23 | CONC(=N)c1ccc(-c2ccc(-c3ccc(C(=N)NOC)cn3)cc2)nc1 |  |  |  |  | 82.9 | 1.2 | > 158 |  |  | > 1.5 | inactive | 12
24 | N=C(N)c1ccc(OCCCCCOc2ccc(C(=N)N)cc2)cc1 [PENTAMIDINE] |  | >42.75 | inactive |  |  |  |  |  |  |  |  | 
25 | N=C(NO)c1ccc(-c2ccc(-c3ccc(/C(N)=N\O)cc3)cc2F)cc1 |  |  |  |  |  | 0.925 | 29.1 |  |  |  | inactive | 22.25
